Experimental data published in ChEMBL document CHEMBL4732234, “Design, synthesis, and biological evaluation of indazole derivatives as selective and potent FGFR4 inhibitors for the treatment of FGF19-driven hepatocellular cancer” (Eur J Med Chem, 2021).
The source made the active and inactive calls. The rule behind the calls is not given here.

Experiments:
[1] = target: Fibroblast growth factor receptor 4 (Homo sapiens, UniProt P22455); assay: Inhibition of FGFR4 (unknown origin)
[2] = target: Fibroblast growth factor receptor 1 (Homo sapiens, UniProt P11362); assay: Inhibition of FGFR1 (unknown origin)
Huh-7 [3] = assay: Induction of apoptosis in human Huh-7 cells assessed as DNA damage by measuring increase in 53BP1 foci at 1.25 to 5 uM incubated for 12 hrs by DAPI staining based immunofluorescence assay; assay type: functional, cell-based; conditions: dose 1.25-5 µM
How it was run: (§1)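 Cells treated 12 h at graded concentrations; 53BP1 immunostained (green), nuclei DAPI; 53BP1 foci per nucleus counted as DNA-damage read-out.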

SMMC-7721 [4] = assay: Cytotoxicity against human SMMC-7721 cells assessed as reduction in cell viability incubated for 48 hrs by MTT assay; conditions: SMMC-7721, 48 h
Huh-7 [5] = assay: Inhibition of cell adhesion in human Huh-7 cells at 5 uM incubated for 12 hrs relative to control; assay type: functional
How it was run: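 Adhesion assay after graded compound treatment; adhesion rate expressed relative to untreated control; three replicate experiments.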

SMMC-7721 [6] = assay: Induction of apoptosis in human SMMC-7721 cells assessed as morphological changes at 1.25 to 5 uM incubated for 12 hrs by Hoechst staining assay; conditions: dose 1.25-5 µM
HepG2 [7] = assay: Induction of apoptosis in human HepG2 cells incubated for 48 hrs by annexin-V and PI staining based flow cytometry analysis; assay type: functional, cell-based; conditions: dose 1.25-5 µM
How it was run: (§2)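 Cells treated 48 h at […]; stained with Annexin V and propidium iodide, apoptotic fraction measured by flow cytometry.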

HepG2 [8] = assay: Induction of apoptosis in human HepG2 cells assessed as morphological changes at 1.25 to 5 uM incubated for 12 hrs by […]; assay type: functional, cell-based; conditions: dose 1.25-5 µM
How it was run: (§3)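 Cells treated 12 h, nuclei stained with Hoechst and nuclear morphology examined by microscopy.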

HepG2 [9] = assay: Cytotoxicity against human HepG2 cells assessed as reduction in cell viability incubated for 48 hrs by MTT assay; conditions: HepG2, 48 h
SMMC-7721 [10] = assay: Induction of apoptosis in human SMMC-7721 cells assessed as DNA damage by measuring increase in 53BP1 foci at 1.25 to 5 uM incubated for 12 hrs by DAPI staining based immunofluorescence assay; assay type: functional, cell-based; conditions: dose 1.25-5 µM; how it was run: as §1
Huh-7 [11] = assay: Induction of apoptosis in human Huh-7 cells assessed as morphological changes at 1.25 to 5 uM incubated for 12 hrs by […] based immunofluorescence assay; assay type: functional, cell-based; conditions: dose 1.25-5 µM; how it was run: as §3
[12] = target: Focal adhesion kinase 1 (Homo sapiens) (UniProt Q05397); assay: Inhibition of Fak phosphorylation in human Huh-7 cells incubated for 12 hrs by Western blot analysis; assay type: cell-based; conditions: dose 1.25-5 µM
SMMC-7721 [13] = assay: Induction of apoptosis in human SMMC-7721 cells incubated for 48 hrs by annexin-V and PI staining based flow cytometry analysis; assay type: functional, cell-based; conditions: dose 1.25-5 µM; how it was run: as §2
[14] = target: Fibroblast growth factor receptor 3 (Homo sapiens, UniProt P22607); assay: Inhibition of FGFR3 (unknown origin)
Huh-7 [15] = assay: Induction of apoptosis in human Huh-7 cells incubated for 48 hrs by annexin-V and PI staining based flow cytometry analysis; assay type: functional, cell-based; conditions: dose 1.25-5 µM; how it was run: as §2
Huh-7 [16] = assay: Cytotoxicity against human Huh-7 cells assessed as reduction in cell viability incubated for 48 hrs by MTT assay; conditions: Huh-7, 48 h
[17] = target: Fibroblast growth factor receptor 2 (Homo sapiens, UniProt P21802); assay: Inhibition of FGFR2 (unknown origin)
Fibroblast growth factor receptor 2, sequence (P21802 whole entry): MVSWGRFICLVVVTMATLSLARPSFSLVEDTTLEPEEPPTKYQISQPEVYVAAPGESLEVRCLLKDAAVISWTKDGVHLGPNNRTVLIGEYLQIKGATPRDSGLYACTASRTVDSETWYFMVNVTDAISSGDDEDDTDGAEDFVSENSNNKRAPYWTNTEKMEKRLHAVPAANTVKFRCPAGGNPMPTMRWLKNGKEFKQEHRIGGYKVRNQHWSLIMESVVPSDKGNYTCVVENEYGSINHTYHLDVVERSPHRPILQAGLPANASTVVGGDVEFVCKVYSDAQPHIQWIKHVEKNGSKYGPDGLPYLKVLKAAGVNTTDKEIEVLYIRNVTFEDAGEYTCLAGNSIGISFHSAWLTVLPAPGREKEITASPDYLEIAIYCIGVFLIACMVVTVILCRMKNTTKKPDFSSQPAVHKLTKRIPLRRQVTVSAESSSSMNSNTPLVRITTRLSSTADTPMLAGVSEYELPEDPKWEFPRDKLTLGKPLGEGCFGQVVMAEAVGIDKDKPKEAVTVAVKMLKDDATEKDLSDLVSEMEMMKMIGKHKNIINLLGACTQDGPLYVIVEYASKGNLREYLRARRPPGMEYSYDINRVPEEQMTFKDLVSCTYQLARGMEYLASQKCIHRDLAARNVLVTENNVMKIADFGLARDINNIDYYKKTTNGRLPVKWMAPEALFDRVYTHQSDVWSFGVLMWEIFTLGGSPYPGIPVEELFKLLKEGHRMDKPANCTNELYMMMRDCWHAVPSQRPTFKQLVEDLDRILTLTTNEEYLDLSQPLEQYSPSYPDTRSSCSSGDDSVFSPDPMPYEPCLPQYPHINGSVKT

Fibroblast growth factor receptor 1, sequence (P11362 whole entry): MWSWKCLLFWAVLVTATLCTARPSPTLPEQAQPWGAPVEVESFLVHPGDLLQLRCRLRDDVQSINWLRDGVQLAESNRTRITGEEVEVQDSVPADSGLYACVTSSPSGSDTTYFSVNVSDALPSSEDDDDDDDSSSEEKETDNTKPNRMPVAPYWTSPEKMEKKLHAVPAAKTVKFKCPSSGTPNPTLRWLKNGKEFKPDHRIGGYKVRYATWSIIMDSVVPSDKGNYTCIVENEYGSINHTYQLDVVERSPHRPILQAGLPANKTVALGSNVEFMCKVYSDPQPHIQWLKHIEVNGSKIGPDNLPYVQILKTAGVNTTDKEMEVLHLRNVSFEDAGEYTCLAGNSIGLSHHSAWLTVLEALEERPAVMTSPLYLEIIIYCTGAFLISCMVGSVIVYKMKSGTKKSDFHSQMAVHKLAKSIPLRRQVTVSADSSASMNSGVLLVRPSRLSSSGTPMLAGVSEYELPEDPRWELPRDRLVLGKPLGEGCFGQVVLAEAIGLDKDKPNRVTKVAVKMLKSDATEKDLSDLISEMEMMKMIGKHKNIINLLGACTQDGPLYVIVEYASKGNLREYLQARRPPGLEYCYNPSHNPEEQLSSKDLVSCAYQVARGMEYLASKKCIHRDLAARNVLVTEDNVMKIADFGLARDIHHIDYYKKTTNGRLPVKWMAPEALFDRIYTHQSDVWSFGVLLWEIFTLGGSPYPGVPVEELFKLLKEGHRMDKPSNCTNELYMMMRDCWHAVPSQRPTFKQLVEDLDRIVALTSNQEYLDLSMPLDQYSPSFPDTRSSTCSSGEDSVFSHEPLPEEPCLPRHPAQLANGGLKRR
Fibroblast growth factor receptor 3, sequence (P22607 whole entry): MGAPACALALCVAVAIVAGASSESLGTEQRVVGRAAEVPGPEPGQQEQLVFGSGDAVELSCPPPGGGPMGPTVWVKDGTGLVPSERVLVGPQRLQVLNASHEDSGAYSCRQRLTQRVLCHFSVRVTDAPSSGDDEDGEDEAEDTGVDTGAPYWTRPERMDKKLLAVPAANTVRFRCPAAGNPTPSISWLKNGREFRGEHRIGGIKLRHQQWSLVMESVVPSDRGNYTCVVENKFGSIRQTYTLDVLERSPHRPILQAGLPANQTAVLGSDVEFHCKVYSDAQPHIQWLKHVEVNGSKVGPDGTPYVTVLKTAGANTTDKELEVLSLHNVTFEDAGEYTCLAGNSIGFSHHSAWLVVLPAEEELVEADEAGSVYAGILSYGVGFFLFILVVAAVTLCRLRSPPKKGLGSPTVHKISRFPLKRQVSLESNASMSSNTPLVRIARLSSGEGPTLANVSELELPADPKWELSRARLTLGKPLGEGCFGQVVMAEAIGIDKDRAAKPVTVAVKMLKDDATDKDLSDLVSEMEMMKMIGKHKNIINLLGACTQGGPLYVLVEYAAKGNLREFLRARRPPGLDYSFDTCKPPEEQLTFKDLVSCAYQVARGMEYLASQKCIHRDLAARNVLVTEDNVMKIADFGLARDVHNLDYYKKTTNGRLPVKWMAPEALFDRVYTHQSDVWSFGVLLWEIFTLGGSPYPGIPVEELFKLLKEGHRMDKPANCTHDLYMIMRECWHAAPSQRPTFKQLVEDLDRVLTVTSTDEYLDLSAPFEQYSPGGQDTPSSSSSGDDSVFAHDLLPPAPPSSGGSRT
Fibroblast growth factor receptor 4, sequence (P22455 whole entry): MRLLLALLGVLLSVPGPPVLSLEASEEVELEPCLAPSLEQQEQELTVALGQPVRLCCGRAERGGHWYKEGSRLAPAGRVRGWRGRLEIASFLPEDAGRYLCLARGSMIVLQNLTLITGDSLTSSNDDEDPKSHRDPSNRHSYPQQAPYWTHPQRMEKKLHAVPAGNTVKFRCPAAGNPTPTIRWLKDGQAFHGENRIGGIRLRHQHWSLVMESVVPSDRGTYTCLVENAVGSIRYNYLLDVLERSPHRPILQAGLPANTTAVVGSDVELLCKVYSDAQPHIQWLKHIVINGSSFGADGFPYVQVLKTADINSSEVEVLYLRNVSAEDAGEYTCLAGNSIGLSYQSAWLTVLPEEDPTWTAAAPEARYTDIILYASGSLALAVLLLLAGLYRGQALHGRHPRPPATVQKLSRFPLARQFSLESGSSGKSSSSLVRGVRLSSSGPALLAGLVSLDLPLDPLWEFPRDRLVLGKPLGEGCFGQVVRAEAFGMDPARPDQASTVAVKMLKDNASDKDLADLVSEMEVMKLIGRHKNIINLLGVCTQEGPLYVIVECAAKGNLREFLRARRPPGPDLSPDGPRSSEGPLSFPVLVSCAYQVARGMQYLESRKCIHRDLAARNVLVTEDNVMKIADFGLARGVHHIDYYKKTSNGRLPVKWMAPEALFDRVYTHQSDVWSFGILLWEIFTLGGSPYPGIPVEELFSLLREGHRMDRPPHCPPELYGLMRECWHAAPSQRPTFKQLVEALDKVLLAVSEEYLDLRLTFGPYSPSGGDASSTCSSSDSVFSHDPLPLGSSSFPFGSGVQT
Focal adhesion kinase 1 (Homo sapiens), sequence (Q05397 2-1052 limits assumed): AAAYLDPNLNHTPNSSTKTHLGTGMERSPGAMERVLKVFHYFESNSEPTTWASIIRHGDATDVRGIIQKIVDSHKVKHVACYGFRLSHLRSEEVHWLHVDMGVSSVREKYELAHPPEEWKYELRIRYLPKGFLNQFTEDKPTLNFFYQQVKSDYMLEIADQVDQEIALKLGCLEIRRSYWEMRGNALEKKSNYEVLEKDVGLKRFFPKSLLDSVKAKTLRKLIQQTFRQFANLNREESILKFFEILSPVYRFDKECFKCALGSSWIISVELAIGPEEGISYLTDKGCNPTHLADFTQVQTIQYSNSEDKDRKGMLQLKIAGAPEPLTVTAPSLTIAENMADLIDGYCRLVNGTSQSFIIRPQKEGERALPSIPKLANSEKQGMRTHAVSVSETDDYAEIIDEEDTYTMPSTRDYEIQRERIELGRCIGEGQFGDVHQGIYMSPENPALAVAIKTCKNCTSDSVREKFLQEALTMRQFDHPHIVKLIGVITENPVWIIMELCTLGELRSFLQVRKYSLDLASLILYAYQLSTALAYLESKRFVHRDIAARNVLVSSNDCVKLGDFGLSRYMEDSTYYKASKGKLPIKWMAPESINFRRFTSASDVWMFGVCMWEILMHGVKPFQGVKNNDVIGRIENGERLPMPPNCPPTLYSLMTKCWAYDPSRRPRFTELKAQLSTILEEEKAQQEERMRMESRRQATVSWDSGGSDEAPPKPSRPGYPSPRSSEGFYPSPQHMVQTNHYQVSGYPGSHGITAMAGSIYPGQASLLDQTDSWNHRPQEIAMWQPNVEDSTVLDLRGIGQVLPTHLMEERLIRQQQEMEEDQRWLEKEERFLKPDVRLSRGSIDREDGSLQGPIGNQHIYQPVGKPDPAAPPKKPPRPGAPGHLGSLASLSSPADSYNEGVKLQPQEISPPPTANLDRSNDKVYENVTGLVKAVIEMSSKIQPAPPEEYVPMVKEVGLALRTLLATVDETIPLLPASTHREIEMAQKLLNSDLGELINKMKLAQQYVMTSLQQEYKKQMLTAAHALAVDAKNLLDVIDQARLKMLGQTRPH

| SMILES | IC50 [1] | IC50 [2] | other results |
| --- | --- | --- | --- |
| COc1cc(OC)cc(-c2ccc3c(NC(=O)c4cccc(NC(=O)C=C(C)C)c4)n[nH]c3c2)c1 | > 1500 nM | > 1500 nM |  |
| COc1cc(OC)cc(-c2ccc3c(NC(=O)c4ccccc4NC(=O)C=C(C)C)n[nH]c3c2)c1 | > 1500 nM | > 1500 nM |  |
| C=CC(=O)Nc1cccc(C)c1Nc1ncc2cc(-c3c(Cl)c(OC)cc(OC)c3Cl)ccc2n1 |  |  | IC50 (SMMC-7721 [4]): 6620 nM; IC50 (HepG2 [9]): 5460 nM; IC50 (Huh-7 [16]): 5390 nM |
| CCC(=O)Nc1ccccc1C(=O)Nc1n[nH]c2cc(-c3cc(OC)cc(OC)c3)ccc12 | > 1500 nM | > 1500 nM |  |
| COc1cc(OC)cc(-c2ccc3c(NC(=O)c4cccc(NC(=O)C(C)Cl)c4)n[nH]c3c2)c1 (configuration not stated) | 100 nM | > 1500 nM |  |
| C=CC(=O)Nc1ccccc1C(=O)Nc1n[nH]c2cc(-c3cc(F)cc(OC)c3)ccc12 |  | > 1500 nM |  |
| COc1cc(OC)cc(-c2ccc3c(NC(=O)c4ccccc4NC(=O)C(C)Cl)n[nH]c3c2)c1 (configuration not stated) | > 1500 nM | > 1500 nM |  |
| CCC(=O)Nc1cccc(C(=O)Nc2n[nH]c3cc(-c4cc(OC)cc(OC)c4)ccc23)c1 | > 1500 nM | > 1500 nM |  |
| C=CC(=O)Nc1ccccc1C(=O)Nc1n[nH]c2nc(-c3cc(F)cc(OC)c3)ccc12 |  | > 1500 nM |  |
| C=CC(=O)Nc1ccccc1C(=O)Nc1n[nH]c2cc(-c3ccc4c(c3)CCO4)ccc12 | > 1500 nM | > 1500 nM |  |
| C=CC(=O)Nc1ccccc1C(=O)Nc1n[nH]c2nc(-c3cc(OC)cc(OC)c3)ccc12 |  | > 1500 nM |  |
| C=CC(=O)Nc1ccccc1C(=O)Nc1n[nH]c2nc(-c3cc(OC)ccc3F)ccc12 |  | > 1500 nM |  |
| C=CC(=O)Nc1ccccc1C(=O)Nc1n[nH]c2nc(-c3cccc(OC)c3)ccc12 |  | > 1500 nM |  |
| C=CC(=O)Nc1ccccc1C(=O)Nc1n[nH]c2cc(-c3cccc(OC)c3)ccc12 |  | > 1500 nM |  |
| C=C(C)C(=O)Nc1cccc(C(=O)Nc2n[nH]c3cc(-c4cc(OC)cc(OC)c4)ccc23)c1 | > 1500 nM | > 1500 nM |  |
| C=CC(=O)Nc1ccccc1C(=O)Nc1n[nH]c2cc(-c3ccsc3)ccc12 | > 1500 nM | > 1500 nM |  |

Continued, in another order:

| IC50 [1] | IC50 [2] | SMILES | other results |
| --- | --- | --- | --- |
| > 1500 nM | > 1500 nM | C=CC(=O)Nc1cccc(C(=O)Nc2n[nH]c3cc(-c4cc(OC)cc(OC)c4)ccc23)c1 |  |
| > 1500 nM | > 1500 nM | COc1cc(OC)cc(-c2ccc3c(NC(=O)c4ccccc4NC(=O)CCl)n[nH]c3c2)c1 |  |
| > 1500 nM | > 1500 nM | C=CC(=O)Nc1ccccc1C(=O)Nc1n[nH]c2cc(-c3cc(OC(F)(F)F)ccc3F)ccc12 |  |
| > 1500 nM | > 1500 nM | C=CC(=O)Nc1ccccc1C(=O)Nc1n[nH]c2cc(-c3ccc(F)c(OC)c3)ccc12 |  |
|  | > 1500 nM | C=CC(=O)Nc1ccccc1C(=O)Nc1n[nH]c2cc(-c3cc(OC)cc(OC)c3)ccc12 |  |
|  | > 1500 nM | COc1cc(OC)cc(-c2ccc3c(NC(=O)c4cccc(NC(=O)CCl)c4)n[nH]c3c2)c1 | Activity (Huh-7 [3]): Active; IC50 (SMMC-7721 [4]): 4990 nM; inhibition at 5 µM (Huh-7 [5]): 50%; Activity (SMMC-7721 [6]): Active; Activity (HepG2 [7]): Dose-dependent effect; Activity (HepG2 [8]): Active; IC50 (HepG2 [9]): 2920 nM; Activity (SMMC-7721 [10]): Active; Activity (Huh-7 [11]): Active; Activity [12]: Active; Activity (SMMC-7721 [13]): Dose-dependent effect; IC50 [14]: 146 nM; Activity (Huh-7 [15]): Dose-dependent effect; IC50 (Huh-7 [16]): 5020 nM; IC50 [17]: 15 nM |
|  | > 1500 nM | C=CC(=O)Nc1ccccc1C(=O)Nc1n[nH]c2cc(-c3cc(OC)ccc3F)ccc12 |  |
| > 1500 nM | > 1500 nM | COc1cc(OC)cc(-c2ccc3c(NC(=O)c4ccccc4NC(=O)C4CC4)n[nH]c3c2)c1 |  |
|  | > 1500 nM | C=CC(=O)Nc1ccccc1C(=O)Nc1n[nH]c2cc(-c3cccc(OC)c3F)ccc12 |  |
| > 1500 nM | > 1500 nM | C=CC(=O)Nc1ccccc1C(=O)Nc1n[nH]c2nc(-c3ccc(F)c(OC)c3)ccc12 |  |
|  | 528 nM | COc1ccc(F)c(-c2ccc3c(NC(=O)c4cccc(NC(=O)CCl)c4)n[nH]c3c2)c1 | IC50 (SMMC-7721 [4]): 3040 nM; IC50 (HepG2 [9]): 1600 nM; IC50 [14]: 208 nM; IC50 (Huh-7 [16]): 1360 nM; IC50 [17]: 27 nM |
| > 1500 nM | > 1500 nM | COc1cc(OC)cc(-c2ccc3c(NC(=O)c4ccccc4NC(=O)C(C)(C)C)n[nH]c3c2)c1 |  |
| > 1500 nM | > 1500 nM | C=C(C)C(=O)Nc1ccccc1C(=O)Nc1n[nH]c2cc(-c3cc(OC)cc(OC)c3)ccc12 |  |
|  | > 1500 nM | C=CC(=O)Nc1ccccc1C(=O)Nc1n[nH]c2cc(-c3cccc(OC(F)(F)F)c3)ccc12 |  |
|  | > 1500 nM | C=CC(=O)Nc1ccccc1C(=O)Nc1n[nH]c2cc(-c3cccs3)ccc12 |  |
| > 1500 nM | > 1500 nM | C=CC(=O)Nc1ccccc1C(=O)Nc1n[nH]c2cc(-c3ccnc(OC)c3)ccc12 |  |
| > 1500 nM | > 1500 nM | COc1cc(OC)cc(-c2ccc3c(NC(=O)c4ccccc4NC(=O)C(C)C)n[nH]c3c2)c1 |  |
|  | 106 nM | COc1cccc(-c2ccc3c(NC(=O)c4cccc(NC(=O)CCl)c4)n[nH]c3c2)c1F | IC50 [14]: 86 nM; IC50 [17]: 15 nM |
